Measured values as given in ChEMBL document CHEMBL1122125, “Synthesis and in vivo antitumor activity of potential 5-fluorouracil prodrugs” (1982).

How the values were obtained:
Mus musculus [1] = test: Percent increase in life span against P-388 leukemia in mice was determined at a dose of 600 mg/kg; assay type: functional; settings: P388
In short: (§1)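 Male B6D2F1J mice, 5 per dose group, received 10⁶ P-388 cells ip on day 0. Dosing was ip qd × 4 on days 1-4 in sterile saline, or 10% Tween 80 for the butyl thioether. Median survival times of treated (T) and untreated control (C, 10-17 mice) groups were compared: %ILS = [(T/C) − 1]100. Weights taken on days 1 and 7.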

Mus musculus [2] = test: Antitumor activity was determined for average weight on day 1 against P-388 leukemia in mice at a dose of 150 mg/kg; assay type: functional
In short: (§2)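 Male B6D2F1J mice given 10⁶ P-388 cells ip on day 0, then treated ip once daily on days 1-4 (qd × 4), 5 mice per dose group. Compounds dosed in sterile saline, except one lipophilic thioether given in 10% Tween 80. Mice weighed on days 1 and 7; mean weight per mouse on day 1 and 7-day weight change reported in g and as percent.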

Mus musculus [3] = test: Percent increase in life span against P-388 leukemia in mice was determined at a dose of 300 mg/kg; assay type: functional; settings: P388; in short: as §1
Mus musculus [4] = test: Antitumor activity was determined for 7-day average percent weight change against P-388 leukemia in mice at a dose of 300 mg/kg; assay type: functional; in short: as §2
Mus musculus [5] = test: Antitumor activity was determined for survival range of mice against P-388 leukemia in mice at a dose of 75 mg/kg; assay type: functional
In short: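 Male B6D2F1J mice, 5 per dose group, implanted ip with 10⁶ P-388 leukemia cells on day 0. Drug given ip daily on days 1-4 (qd × 4) in sterile saline, or in 10% Tween 80 for the butyl thioether. Survival range recorded in days. Untreated control groups had 10-17 animals per experiment. Mice weighed on days 1 and 7.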

Mus musculus [6] = test: Antitumor activity was determined for 7-day average percent weight change against P-388 leukemia in mice at a dose of 75 mg/kg; assay type: functional; in short: as §2
Mus musculus [7] = test: Antitumor activity was determined for survival range of mice against P-388 leukemia in mice at a dose of 600 mg/kg; assay type: functional
In short: (§3)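 Male B6D2F1J mice implanted ip with 10⁶ P-388 cells on day 0; test agents given ip on days 1–4 (qd × 4) in sterile saline, or in 10% Tween 80 for the lipophilic thioether. Groups of 5 treated mice, with 10–17 untreated controls per experiment. Mice weighed on days 1 and 7 to give the 7-day weight change in g and %. Survival recorded in days as median and range.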

Mus musculus [8] = test: Antitumor activity was determined for 7-day average percent weight change against P-388 leukemia in mice at a dose of 150 mg/kg; assay type: functional; in short: as §2
Mus musculus [9] = test: Antitumor activity was determined for median survival of mice against P-388 leukemia in mice at a dose of 75 mg/kg; assay type: functional; in short: as §3
Mus musculus [10] = test: Percent increase in life span against P-388 leukemia in mice was determined at a dose of 150 mg/kg; assay type: functional; settings: P388; in short: as §1
Mus musculus [11] = test: Antitumor activity was determined for average weight on day 1 against P-388 leukemia in mice at a dose of 75 mg/kg; assay type: functional
In short: (§4)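 Male B6D2F1J mice, groups of 5, inoculated ip with 10⁶ P-388 cells on day 0. Drug given ip on days 1-4 (qd × 4) in sterile saline, or in 10% Tween 80 for the poorly water-soluble thioether. Average weight per mouse recorded on day 1, with reweighing on day 7 for percent weight change. Untreated control groups had 10-17 animals per experiment.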

Mus musculus [12] = test: Antitumor activity was determined for median survival of mice against P-388 leukemia in mice at a dose of 150 mg/kg; assay type: functional; in short: as §3
Mus musculus [13] = test: Antitumor activity was determined for survival range of mice against P-388 leukemia in mice at a dose of 300 mg/kg; assay type: functional; in short: as §3
Mus musculus [14] = test: Antitumor activity was determined for median survival of mice against P-388 leukemia in mice at a dose of 300 mg/kg; assay type: functional; in short: as §3
Mus musculus [15] = test: Antitumor activity was determined for average weight on day 1 against P-388 leukemia in mice at a dose of 600 mg/kg; assay type: functional; in short: as §4
Mus musculus [16] = test: Antitumor activity was determined for average weight on day 1 against P-388 leukemia in mice at a dose of 300 mg/kg; assay type: functional; in short: as §4
Mus musculus [17] = test: Antitumor activity was determined for average 7-day weight change against P-388 leukemia in mice at a dose of 300 mg/kg; assay type: functional; in short: as §2
Mus musculus [18] = test: Antitumor activity was determined for average 7-day weight change against P-388 leukemia in mice at a dose of 150 mg/kg; assay type: functional; in short: as §2
Mus musculus [19] = test: Antitumor activity was determined for median survival of mice against P-388 leukemia in mice at a dose of 600 mg/kg; assay type: functional; in short: as §3
Mus musculus [20] = test: Percent increase in life span against P-388 leukemia in mice was determined at a dose of 75 mg/kg; assay type: functional; settings: P388; in short: as §1
Mus musculus [21] = test: Antitumor activity was determined for survival range of mice against P-388 leukemia in mice at a dose of 150 mg/kg; assay type: functional; in short: as §3
Mus musculus [22] = test: Antitumor activity was determined for average 7-day weight change against P-388 leukemia in mice at a dose of 75 mg/kg; assay type: functional; in short: as §2
L1210 = test: Evaluated for cytotoxicity against L1210 mouse leukemia cells; assay type: functional; settings: read-out: ID50 (the source's name)
In short: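 L1210 murine leukemia cells in Eagle's minimal essential medium with 15% fetal calf serum, streptomycin (100 μg/mL), penicillin (100 units/mL) and 0.05 mM 2-mercaptoethanol. Cells counted by Coulter counter after 48 h exposure. ID50 is the 50% growth-inhibitory dose. Triplicate assays, standard deviation ±10%.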

P388 [23] = test: Antitumor activity was determined for average weight on day 1 against P-388 leukemia in mice at a dose of 30 mg/kg; assay type: functional, Mus musculus; in short: as §3
P388 [24] = test: Antitumor activity was determined for 7-day average percent weight change against P-388 leukemia in mice at a dose of 30 mg/kg; assay type: functional, Mus musculus; in short: as §3
P388 [25] = test: Antitumor activity was determined for median survival of mice against P-388 leukemia in mice at a dose of 30 mg/kg; assay type: functional, Mus musculus; in short: as §3
P388 [26] = test: Antitumor activity was determined for average 7-day weight change against P-388 leukemia in mice at a dose of 30 mg/kg; assay type: functional, Mus musculus; in short: as §3
P388 [27] = test: Antitumor activity was determined for survival range of mice against P-388 leukemia in mice at a dose of 30 mg/kg; assay type: functional, Mus musculus; in short: as §3
P388 [28] = test: Antitumor activity was determined for 7-day average percent weight change against P-388 leukemia in mice at a dose of 15 mg/kg; assay type: functional, Mus musculus; in short: as §3
P388 [29] = test: Antitumor activity was determined for median survival of mice against P-388 leukemia in mice at a dose of 15 mg/kg; assay type: functional, Mus musculus; in short: as §3
P388 [30] = test: Antitumor activity was determined for average 7-day weight change against P-388 leukemia in mice at a dose of 15 mg/kg; assay type: functional, Mus musculus; in short: as §3
P388 [31] = test: Antitumor activity was determined for survival range of mice against P-388 leukemia in mice at a dose of 15 mg/kg; assay type: functional, Mus musculus; in short: as §3
P388 [32] = test: Percent increase in life span against P-388 leukemia in mice was determined at a dose of 30 mg/kg; assay type: functional; settings: Mus musculus; in short: as §1
P388 [33] = test: Percent increase in life span against P-388 leukemia in mice was determined at a dose of 15 mg/kg; assay type: functional; settings: Mus musculus; in short: as §1
P388 [34] = test: Antitumor activity was determined for average weight on day 1 against P-388 leukemia in mice at a dose of 15 mg/kg; assay type: functional, Mus musculus; in short: as §3

CCCCSC[C@H]1OC(n2cc(F)c(=O)[nH]c2=O)[C@H](O)[C@@H]1O (stereo partly specified) was tested, and the ILS at 600 mg/kg (Mus musculus [1]) was -67%, the Average weight (Mus musculus [2]) was 27.8 g mouse-1 and the ILS at 300 mg/kg (Mus musculus [3]) was -9%. It also gave a Weight change (Mus musculus [4]) of -1%, a Survival range (Mus musculus [5]) of 11 and a Weight change (Mus musculus [6]) of 8%. For the same compound, the Survival range (Mus musculus [7]) was 3, the Weight change (Mus musculus [8]) was 5% and the Survival median (Mus musculus [9]) was 11. The ILS at 150 mg/kg (Mus musculus [10]) was -9%, the Average weight (Mus musculus [11]) was 26.6 g mouse-1 and the Survival median (Mus musculus [12]) was 11. It also gave a Survival range (Mus musculus [13]) of 11, a Survival median (Mus musculus [14]) of 11 and an Average weight (Mus musculus [15]) of 26.4 g mouse-1. For the same compound, the Average weight (Mus musculus [16]) was 28 g mouse-1, the Average weight (Mus musculus [17]) was -0.4 g mouse-1 and the Average weight (Mus musculus [18]) was 1.4 g mouse-1. The Survival median (Mus musculus [19]) was 4, the ILS at 75 mg/kg (Mus musculus [20]) was -9% and the Survival range (Mus musculus [21]) was 10. The Average weight (Mus musculus [22]) was 2 g mouse-1 and the IC50 (L1210) was 270 µM.
With O=c1[nH]cc(F)c(=O)[nH]1 [FLUOROURACIL] the Average weight (P388 [23]) was 24.2 g mouse-1, the Weight change (P388 [24]) was -13% and the Survival median (P388 [25]) was 21. The Average weight (P388 [26]) was -3.2 g mouse-1, the Survival range (P388 [27]) was 11 and the Weight change (P388 [28]) was 2%. For the same compound, the Survival median (P388 [29]) was 19, the Average weight (P388 [30]) was 0.4 g mouse-1 and the Survival range (P388 [31]) was 15. The ILS at 30 mg/kg (P388 [32]) was 91%, the ILS at 15 mg/kg (P388 [33]) was 73% and the Average weight (P388 [34]) was 24.4 g mouse-1. It also gave an IC50 (L1210) of 1 µM.
